A selection: hits, their analogues and other compounds. The true share with any hit is near 3.1%.
ERAP1 HTS inh = human ERAP1 aminopeptidase inhibitors, primary screen, biochemical, single point, plate reader. Endoplasmic reticulum aminopeptidase 1 (Homo sapiens), Q9NZ08. recombinant ERAP1, Leu-AMC fluorescence, 60 min. inhibition, % at 10.7 µM. 340,000 tested, 0.15% active. AID 652197, 2013;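 active means mean replicate inhibition of at least 30%, or all replicates individually reaching that 30% level; inactive means mean below 30% and not every replicate reaching it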;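 further: 0% = neutral control wells and 100% = L-leucinethiol positive control wells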
F508del corr = F508del CFTR correction, initial screen, CFBE line, single point; 350,000 tested, 0.36% active; activity (quench increase), % at 7.58 µM; CFBE cells, YFP halide quenching; stimulated with forskolin plus potentiator P3; % fluorescence drop versus neutral controls;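 active means mean added fluorescence quench of at least 8% versus neutral control, with both replicates also reaching 8%; inconclusive means only one of the mean or replicate conditions met; inactive means mean below 8% and not both replicates reaching 8%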;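 further: cells transiently co-express mutant CFTR-F508del with the halide-sensitive YFP; corrector assay measuring rescue of mutant channel to the surface after 24 h compound exposure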
S100A4 inh HTS = inhibitors of S100A4-myosin IIA peptide binding, primary screen, biochemical, fluorescence polarization, TAMRA-MyoIIA peptide | 360,000 tested, 0.14% active | Protein S100-A4 (Homo sapiens), P26447 | inhibition, % at 10.7 µM;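 active means mean inhibition of at least 70% across replicates, with every replicate also reaching that level; inconclusive means mean inhibition reaches 70% but some replicates fall short; inactive means mean inhibition below 70%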
Target sequence (P26447 whole entry, looked up): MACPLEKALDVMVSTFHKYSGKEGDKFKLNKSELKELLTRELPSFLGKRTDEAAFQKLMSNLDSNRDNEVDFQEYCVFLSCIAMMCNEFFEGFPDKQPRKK
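assay system = human S100A4 monomer with TAMRA-labelled myosin IIA peptide | also added = labelled myosin peptide probe, 5 nM | incubation = 5 min between mix addition and reading | control set = DMSO and TFP controls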
rRNA inh HTS = reduced GFP signal of wild-type E. coli, primary screen, bacterial rRNA inhibitor project, GFP/RFP fluorescence, OD600, single point | 350,000 tested, 1.6% active | E. coli WT GFP vs humanized-ribosome RFP mutants, 24 h; hits give low values; DMSO median 0, no signal -100 | GFP signal change (wild-type ribosome), % (test concentration not listed);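 active means significant combined selectivity score with lowered wild-type GFP, culture density cut under 30%, mutant RFP and density less affected; inactive means any of these conditions unmet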
SIRT5 block = SIRT5 desuccinylase inhibitors, primary screen, biochemical, fluorescence imaging, single point, set 5; NAD-dependent protein deacylase sirtuin-5, mitochondrial (Homo sapiens), Q9NXA8; Purified SirT5, succinyl-peptide AMC, trypsin-coupled fluorescence; inhibition, % at 15 µM; 330,000 tested, 1.1% active; in the data active means inhibition above about 15%; inconclusive means no clear call, values can overlap the other calls
Target sequence (Q9NXA8 whole entry, looked up): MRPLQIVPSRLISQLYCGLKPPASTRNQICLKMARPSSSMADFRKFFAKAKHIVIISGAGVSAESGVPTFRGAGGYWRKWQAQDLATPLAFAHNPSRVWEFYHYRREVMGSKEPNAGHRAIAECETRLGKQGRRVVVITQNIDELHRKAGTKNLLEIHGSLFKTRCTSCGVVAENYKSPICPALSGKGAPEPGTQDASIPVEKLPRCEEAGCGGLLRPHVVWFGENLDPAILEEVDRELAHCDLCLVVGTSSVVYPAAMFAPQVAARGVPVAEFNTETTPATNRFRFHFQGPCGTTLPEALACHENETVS
HepG2 tox = cytotoxicity in HepG2 cells, dose response, cytotoxicity control, cell-based, CellTiter-Glo luminescence, cherry-pick, set 4. shares compounds with rRNA inh HTS. HepG2 viability, ATP luminescence, 72 h. activity change, negative = cytotoxicity, unspecified at 26 µM. 30 tested, under 10 active. AID 743480, 2014;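 active means compounds whose fitted half-maximal signal-loss concentration is at most twice their highest valid dose; inconclusive means flat curve with 30 to 70% signal loss, or poor fit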
AID977621 = growth inhibition of wild-type GFP E. coli, dose response, H69 mutant RFP, cherry-pick | shares compounds with rRNA inh HTS | E. coli wild-type GFP strain growth, fluorescence, 24 h | activity change, negative = inhibition at 50 µM | 1,900 tested, under 10 active | AID 977621, 2014;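 active means Wild-type ribosome reporter drop at least double the humanized mutant ribosome reporter drop, growth loss under a set limit; inconclusive means no clear call, values can overlap the other calls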;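 further: wild-type GFP and H69 mutant RFP strains grown together 50/50 in each well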
AID977628 = E. coli growth inhibition, wild-type GFP versus h24 humanized RFP strain, dose response, h24 mutant RFP vs wild-type GFP, cherry-pick; shares compounds with rRNA inh HTS; E. coli WT GFP strain growth, fluorescence, 24 h; activity change, negative = inhibition at 50 µM; 1,900 tested, under 10 active;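 active means compound lowering the normal-ribosome reporter at least twice as much as the humanized-ribosome reporter, growth loss under a set limit; inconclusive means no clear call, values can overlap the other calls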;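 further: wild-type GFP and h24 humanized RFP strains co-cultured 1 to 1 per well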
Numbers without * were called inactive; ? = inconclusive; . = not tested or not shown.

SMILES	ERAP1 HTS inh	F508del corr	S100A4 inh HTS	rRNA inh HTS	SIRT5 block	AID977621	AID977628	others
Cc1noc(C)c1S(=O)(=O)Nc1ccc2c(c1)C(=O)N([C@H](C)CO)C[C@@H](C)[C@@H](CN(C)CC1CCCCC1)OCCCC[C@H](C)O2	3.5	6.5	9.2	-1.8	6.2	.	.
CCc1nnc(NS(=O)(=O)c2ccc(NC(=O)c3cc(Cl)ccc3[N+](=O)[O-])cc2)s1	-3.4	0.4	0.2	-20.9*	2.5	-17.8	.
CC(C)n1nnnc1C1c2ccccc2C(=O)N1CCOc1ccccc1 (stereo unspecified)	.	-0.5	-4.4	-18.2*	-4.7	-7.51	-16
C[C@H]1CN([C@@H](C)CO)C(=O)c2cc(NC(=O)CCN3CCOCC3)ccc2O[C@@H]1CN(C)Cc1ccc(C(=O)O)cc1	5.6	-3.2	-9.5	3.4	-3.4	.	.
CCCC(=O)Nc1ccc2c(c1)OC[C@H](C)N(Cc1ccc(-c3ccccn3)cc1)C[C@@H](C)[C@@H](OC)CN(C)C2=O	0.7	-2.2	-6.0	-2.6	6.2	.	.
C[C@@H]1CN([C@H](C)CO)C(=O)c2cc(-c3cccc(F)c3)cnc2O[C@H]1CN(C)C(=O)C1CC1	.	.	.	1.1	.	.	.
CCC(=O)NC[C@H]1[C@@H](c2ccc(-c3cccc(F)c3)cc2)[C@@H](CO)N1C(=O)CC	.	-1.2	.	-4.7	.	.	.
COCC(=O)N1[C@H](C#N)[C@@H](c2ccccc2-c2ccc(C)cc2)[C@@H]1CO	-0.3	0.8	9.4	-6.4	2.9	.	.
CC1(Cc2ccccc2C#N)C(=O)Nc2cc(-c3ccccc3Cl)ccc21 (stereo unspecified)	-4.0	2.4	-4.7	-11.1*	.	.	.	HepG2 tox=8.46
CC(=O)N1CCN(c2nc(-c3cccs3)nc3ccccc23)CC1	-2.3	0.8	-7.7	-24.2*	2.2	-2.9	.
CCC(=O)Nc1ccc2c(c1)OC[C@@H](C)N(C(=O)CC1CC1)C[C@@H](C)[C@H](OC)CN(C)C2=O	1.4	-0.6	-8.2	-1.1	2.1	.	.
CCc1nnc(NS(=O)(=O)c2ccc(NC(=O)c3cccc4ccccc34)cc2)s1	1.9	.	-3.0	-18.9*	-0.6	1.41	?
CN(C)CCCNC(=O)C[C@H]1C=C[C@H](NC(=O)Cc2cccnc2)[C@@H](CO)O1	1.8	0.9	-3.9	2.4	1.1	.	.
COCC(=O)Nc1ccc2c(c1)C(=O)N(C)[C@@H]1CC[C@H](CC(=O)NCc3cccc(F)c3)O[C@H]1CO2	.	-1.9	.	5.6	.	.	.
Cc1cc(C)c(NC(=O)C(C)c2cccc(C(=O)c3ccccc3)c2)c(C)c1 (stereo unspecified)	-2.7	1.1	1.8	-17.3*	1.7	-2.72	.
COc1ccc(NC(=O)Nc2ccc3c(c2)CC(=O)N([C@H](C)CO)C[C@H](C)[C@H](CN(C)C(=O)Nc2ccccc2)O3)cc1	0.0	1.3	9.5	1.8	-3.5	.	.
C[C@@H]1CN([C@H](C)CO)C(=O)CCCn2cc(nn2)CO[C@@H]1CN(C)Cc1cccc(O)c1	-0.7	2.0	-15.0	1.1	-7.1	.	.
CN(C)Cc1cn(CC[C@H]2CC[C@H](NC(=O)Nc3ccccc3F)[C@H](CO)O2)nn1	1.1	-1.2	-0.1	2.6	-0.8	.	.
COc1ccc(NC(=O)CCS(=O)(=O)c2ccccc2Cl)cc1S(=O)(=O)Nc1ccc(Cl)cc1	-2.1	5.6	-1.0	-19.4*	-4.6	-7.71	.
COC(=O)c1c(NC(=O)CCC(=O)O)sc(Cc2ccccc2)c1C	.	-0.1	5.2	-37.8*	1.4	.	.	HepG2 tox=13.2
COc1cccc(S(=O)(=O)N2CCCCN3[C@H](CO)[C@H](c4ccc(C#CC(C)C)cc4)[C@@H]3C2)c1	6.5	2.8	-4.8	-3.5	0.8	4.6	.
O=C(COC(=O)c1ccc(O)cc1)Nc1ccccc1	0.9	1.3	-3.6	-21.3*	-3.8	-5.03	-0.613
CC(C)NC(=O)Nc1cccc2c1O[C@@H](CN(C)S(=O)(=O)c1ccccc1)[C@@H](C)CN([C@@H](C)CO)C2=O	-1.1	1.8	2.1	2.2	-1.3	.	.
C=CCn1c(C)cc(C(=O)CSc2nnc(C3CC3)n2C2CC2)c1C	-0.9	0.2	-0.3	-19.6*	-1.2	-20.2	.
COc1ccccc1OCC(=O)NC1CCCc2ccccc21 (stereo unspecified)	-4.5	3.9	-1.5	-1.2	-0.2	.	.
SMILES	ERAP1 HTS inh	F508del corr	S100A4 inh HTS	rRNA inh HTS	SIRT5 block	AID977621	AID977628	others
Cc1cc(NC(=O)CN2CCN(c3cccc(Cl)c3)CC2)no1	0.4	-1.4	-28.7	-15.4*	-1.9	.	?
O=C(NCc1ccc(Cl)cc1)c1ncn[nH]1	14.1	-0.5	-6.6	-1.5	-1.4	.	.
Cc1ccc(-c2ccc(CN3C(C)C(=O)N(Cc4cn(Cc5ccco5)nn4)CCS3(=O)=O)cc2)cc1 (stereo unspecified)	-3.6	0.5	-12.8	-6.2	6.5	.	.
CC(C)(C)C1CCC(C(=O)OCC(=O)N2CCN(C(=O)c3ccco3)CC2)CC1 (stereo unspecified)	-2.0	-1.9	-7.3	-21.8*	-7.2	-5.04	-5.56
CC(=O)c1ccc(NC(=O)c2ccc(C)c(Br)c2)cc1	0.2	-0.5	10.1	0.1	-2.1	.	.
C[C@@H]1CCCCO[C@@H](CN(C)C)[C@@H](C)CN([C@@H](C)CO)C(=O)c2cc(NC(=O)Nc3cccc4ccccc34)ccc2O1	3.4	2.3	-41.0	-3.1	-3.1	-6.98	?
COc1ccc(/C=C/c2nc3ccccc3n2Cc2ccccc2OC)cc1	1.8	.	-13.0	-25.7*	-5.8	-11.5	-13.7
O=C(C[C@H]1C=C[C@H](NC(=O)Cc2cccnc2)[C@@H](CO)O1)Nc1ccccc1	3.8	2.8	41.3	1.7	0.2	.	.
O=C(COc1cccc2c1CCN(Cc1ccc(Br)cc1)C2=O)N1CCOCC1	0.0	-0.2	-6.1	-27.8*	1.0	7.3	-5.11
CC(C)(O)C#Cc1ccc([C@H]2[C@@H](CO)N3CCCCN(C(=O)c4ccc(F)cc4)C[C@H]23)cc1	3.9	2.2	53.4	-0.1	0.5	.	.
CSc1ccc(CN(C)CC(=O)NC(C)c2ccccc2)cc1 (stereo unspecified)	1.5	-0.3	-4.0	-31.0*	-3.7	-6.8	.
